Test results as given in ChEMBL document CHEMBL5360562 (Eur J Med Chem, 2023).

Legend:
Klebsiella pneumoniae = test: Potentiation of Clarithromycin antibacterial activity against Klebsiella pneumoniae ATCC BAA-2146 assessed as clarithromycin MIC at 7.5 uM incubated for 16 hrs by broth microdilution method; assay type: functional
Pseudomonas aeruginosa [1] = test: Potentiation of Clarithromycin antibacterial activity against Pseudomonas aeruginosa PAO1 assessed as clarithromycin MIC at 20 uM incubated for 16 hrs by broth microdilution method; assay type: functional
Outline: (§1)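 Checkerboard-style potentiation by broth microdilution. 6 h day cultures in CAMHB diluted to 5×10^5 CFU/mL. Adjuvant added from 10 mM DMSO stock at fixed concentration throughout. […] Controls: antibiotic alone, adjuvant alone, media only. Incubated stationary at 37 °C for 16 h. MIC is lowest concentration with no visible growth; fold reduction taken against the antibiotic-alone lane.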

Pseudomonas aeruginosa [2] = test: Antibacterial activity against Pseudomonas aeruginosa PAO1 assessed as inhibition of bacterial growth incubated for 16 hrs by broth microdilution method; assay type: functional
Outline: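 Standalone MIC by broth microdilution. 6 h day cultures in cation-adjusted Mueller-Hinton broth (CAMHB) diluted to 5×10^5 CFU/mL. Compound added from 10 mM DMSO stock to 200 μM (highest concentration), then twofold serial dilution. Incubated stationary at 37 °C for 16 h. OD600 read; MIC is lowest concentration with <10% growth versus positive control.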

Acinetobacter baumannii [3] = test: Potentiation of erythromycin antibacterial activity against Acinetobacter baumannii AB5075 assessed as erythromycin MIC at 7.5 uM incubated for 16 hrs by broth microdilution method; assay type: functional
Acinetobacter baumannii [4] = test: Antibacterial activity against Acinetobacter baumannii AB5075 assessed as reduction in bacterial growth incubated for 16 hrs by broth microdilution method; assay type: functional
Acinetobacter baumannii [5] = test: Potentiation of Clarithromycin antibacterial activity against Acinetobacter baumannii AB5075 assessed as fold reduction in clarithromycin MIC at 10 uM incubated for 16 hrs by broth microdilution method; assay type: functional; outline: as §1
Acinetobacter baumannii [6] = test: Potentiation of Clarithromycin antibacterial activity against Acinetobacter baumannii AB5075 assessed as clarithromycin MIC at 2.5 uM incubated for 16 hrs by broth microdilution method; assay type: functional
[7] = Therapeutic index, ratio of IC50 for antiproliferative against human HepG2 cells assessed as reduction in cell viability to MIC for potentiation of Clarithromycin antibacterial activity against Acinetobacter baumannii […] assessed as clarithromycin MIC; assay type: toxicity, cell-based; settings: read-out: TI
Acinetobacter baumannii [8] = test: Potentiation of Clarithromycin antibacterial activity against Acinetobacter baumannii AB5075 assessed as clarithromycin MIC at 10 uM incubated for 16 hrs by broth microdilution method; assay type: functional
Acinetobacter baumannii [9] = test: Potentiation of rifampicin antibacterial activity against Acinetobacter baumannii AB5075 assessed as rifampicin MIC at 30 uM incubated for 16 hrs by broth microdilution method; assay type: functional
Acinetobacter baumannii [10] = test: Potentiation of Clarithromycin antibacterial activity against Acinetobacter baumannii AB5075 assessed as reduction in clarithromycin MIC at 20 uM incubated for 16 hrs by broth microdilution method; assay type: functional
Acinetobacter baumannii [11] = test: Potentiation of Clarithromycin antibacterial activity against Acinetobacter baumannii AB5075 assessed as clarithromycin MIC at 30 uM incubated for 16 hrs by broth microdilution method; assay type: functional
Acinetobacter baumannii [12] = test: Potentiation of Clarithromycin antibacterial activity against Acinetobacter baumannii AB5711 assessed as clarithromycin MIC at 10 uM incubated for 16 hrs by broth microdilution method; assay type: functional
Pseudomonas aeruginosa [13] = test: Potentiation of Clarithromycin antibacterial activity against Pseudomonas aeruginosa PAO1 assessed as clarithromycin MIC at 30 uM incubated for 16 hrs by broth microdilution method; assay type: functional
Acinetobacter baumannii [14] = test: Potentiation of Azithromycin antibacterial activity against Acinetobacter baumannii AB5075 assessed as azithromycin MIC at 5 uM incubated for 16 hrs by broth microdilution method; assay type: functional
Acinetobacter baumannii [15] = test: Potentiation of Clarithromycin antibacterial activity against Acinetobacter baumannii AB5075 assessed as fold reduction in clarithromycin MIC at 30 uM incubated for 16 hrs by broth microdilution method; assay type: functional; outline: as §1
Acinetobacter baumannii [16] = test: Potentiation of erythromycin antibacterial activity against Acinetobacter baumannii AB5075 assessed as erythromycin MIC at 5 uM incubated for 16 hrs by broth microdilution method; assay type: functional
Acinetobacter baumannii [17] = test: Potentiation of Clarithromycin antibacterial activity against Acinetobacter baumannii AB4498 assessed as clarithromycin MIC at 10 uM incubated for 16 hrs by broth microdilution method; assay type: functional

Work on `Cl.Cl.Nc1nc(-c2ccc(NC(=O)Nc3cccc(-c4c[nH]c(N)n4)c3F)cc2F)c[nH]1` yielded an MIC (Klebsiella pneumoniae) of 16 mg/L, an MIC (Pseudomonas aeruginosa [1]) of 16 mg/L and an MIC (Pseudomonas aeruginosa [2]) of 256 µM. For the same compound, the MIC (Acinetobacter baumannii [3]) was 0.25 mg/L, the MIC (Acinetobacter baumannii [4]) was over 200 µM and the “fold change (FC)” value (Acinetobacter baumannii [5]) was “>=512”. The MIC (Acinetobacter baumannii [6]) was 0.125 mg/L, the selectivity ratio [7] was 287 and the MIC (Acinetobacter baumannii [8]) was at most 0.062 mg/L. For the same compound, the MIC (Acinetobacter baumannii [9]) was 0.001 mg/L, the “fold change (FC)” value (Acinetobacter baumannii [10]) was “>=512” and the MIC (Acinetobacter baumannii [10]; Acinetobacter baumannii, AB5075) was at most 0.062 mg/L. It also gave an MIC (Acinetobacter baumannii [11]) of at most 0.062 mg/L, an MIC (Acinetobacter baumannii [12]) of at most 0.062 mg/L and an MIC (Pseudomonas aeruginosa [13]) of 0.5 mg/L. For the same compound, the MIC (Acinetobacter baumannii [14]) was 1 mg/L, the “fold change (FC)” value (Acinetobacter baumannii [15]) was “>=512” and the MIC (Acinetobacter baumannii [16]) was 0.5 mg/L. It also gave an MIC (Acinetobacter baumannii [17]) of at most 0.062 mg/L.
